Experimental data as given in PubChem BioAssay AID1937 (Sanford-Burnham Center for Chemical Genomics, 2009).

System: Mouse plasma protein binding, RED dialysis, LC/MS/MS
Assay: fraction bound to mouse plasma proteins – biochemical, rapid equilibrium dialysis, LC/MS/MS, ADME assay, late-stage follow-up (AID 1937)
Details: stronger effect = higher value
How it was run: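 System: mouse plasma in RED dialysis device / Medium: PBS pH 7.4 dialysis buffer / Compound dosing: two final plasma concentrations, 1 µM and 10 µM, with 0.1% DMSO / Incubation: dialysis for 4 h at 37 °C with shaking / Signal: LC/MS/MS of both dialysis chambers / Measure: percent bound, from buffer-to-plasma concentration ratio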

CC1Cc2cc(S(=O)(=O)N3CCN(c4ccc(Cl)cc4)CC3)ccc2N1C(=O)C1CC1 (configuration not stated)
plasma protein bound (at 1 µM): 99.8%
plasma protein bound (bound, at 10 µM): 99.8%
